{"data": "Results from different studies", "CDK5 with p35": "Cyclin-dependent kinase 5, with p35 (CDK5, Homo sapiens, UniProt Q00535)", "CDK5 with p25": "Cyclin-dependent kinase 5, with p25 (CDK5, Homo sapiens, UniProt Q00535)", "CDK5": "Cyclin-dependent kinase 5 (CDK5, Homo sapiens, UniProt Q00535)", "note": "Compare with care: the assays were run in different laboratories."}
{"SMILES": "O=C1NC(=O)c2cc(Nc3ccc(F)cc3)c(Nc3ccc(F)cc3)cc21", "target": "CDK5 with p35", "test": "cell-free assay", "conditions": "0.5 µM", "measurement": "remaining signal", "result": "98.5%"}
{"SMILES": "CCCOc1ccc(OC)c(F)c1C(=O)c1ccc(C(=O)N[C@@H]2CNC[C@H]2NC(=O)c2ccc3[nH]ncc3c2)cc1", "target": "CDK5 with p25", "test": "enzyme activity, inhibitor", "conditions": "10 µM", "measurement": "remaining activity", "result": "1%"}
{"SMILES": "O=C1Nc2ccc(Cl)cc2C1=Cc1cc(Cl)c(O)c(Cl)c1", "target": "CDK5 with p35", "test": "cell-free assay", "conditions": "0.5 µM", "measurement": "remaining signal", "result": "94.5%"}
{"SMILES": "CS(=O)(=O)N1CCCC(NC(=O)[C@H](CCC2CCCCC2)NC(=O)c2ccc(CNC(=O)c3cnc4ccccn34)cc2)C1 (stereo partly drawn)", "target": "CDK5", "test": "cell-free assay, competition with immobilised ligand", "conditions": "0.1 µM", "measurement": "remaining binding", "result": "100%"}
{"SMILES": "Nc1nc(Nc2ccc(S(N)(=O)=O)cc2)nn1C(=O)c1c(F)cccc1F", "target": "CDK5 with p35", "test": "cell-free assay", "conditions": "0.5 µM", "measurement": "remaining signal", "result": "0.212%"}
{"SMILES": "Cc1ccc(C(=O)NCc2ccsc2)cc1C#Cc1cn(C(C)C)c2ncnc(N)c12", "target": "CDK5 with p35", "test": "enzyme activity, inhibitor", "conditions": "1 µM", "measurement": "activity vs control", "result": "96%"}
{"SMILES": "O=C1NC(c2ccccn2)Sc2ccccc21 (stereo not drawn)", "target": "CDK5", "test": "cell-free assay, competition with immobilised ligand", "conditions": "1 µM", "measurement": "remaining binding", "result": "86%"}
{"SMILES": "Oc1ccc(-c2nc(-c3ccncc3)c(-c3ccc(F)cc3)[nH]2)cc1", "target": "CDK5 with p35", "test": "cell-free assay", "conditions": "0.5 µM", "measurement": "remaining signal", "result": "97.3%"}
{"SMILES": "CC[C@H](C)[C@H](NC(=O)[C@H](CCC(N)=O)NC(=O)[C@H](CC(C)C)NC(=O)[C@H](CCSC)NC(=O)[C@H](CCCCN)NC(=O)[C@H](CO)NC(=O)[C@H](CO)NC(=O)[C@H](CCSC)NC(=O)[C@H](CC(C)C)NC(=O)[C@H](CC(N)=O)NC(=O)[C@@H](NC(=O)[C@@H](NC(=O)[C@H](CO)NC(=O)[C@H](CC(C)C)NC(=O)[C@H](CS)NC(=O)[C@H](CCCNC(=N)N)NC(=O)[C@H](CC(=O)O)NC(=O)[C@H](Cc1c[nH]c2ccccc12)NC(=O)[C@H](Cc1ccccc1)NC(=O)[C@H](C)NC(=O)[C@H](CCC(=O)O)NC(=O)[C@@H](N)CCCCN)C(C)C)[C@@H](C)CC)C(=O)N[C@@H](CC(N)=O)C(=O)N[C@@H](C)C(=O)O", "target": "CDK5 with p25", "test": "enzyme activity, inhibitor, radiometric", "conditions": "10 µM, 20 min", "measurement": "remaining activity", "result": "87%"}
{"SMILES": "Cc1c(NC(=O)c2cc(C(N)=O)nc3cc(F)ccc23)c(C(F)(F)F)nn1Cc1ccc(C#N)cc1", "target": "CDK5", "test": "cell-free assay, competition with immobilised ligand", "conditions": "1 µM", "measurement": "remaining binding", "result": "100%"}
{"SMILES": "CC(C)c1ccc(NC(=O)c2cccs2)c(-c2nc3ccccc3[nH]c2=O)c1", "target": "CDK5 with p35", "test": "enzyme activity, inhibitor", "conditions": "1 µM", "measurement": "activity vs control", "result": "103%"}
{"SMILES": "Cc1ccc(NC(=O)c2ccc(C)c(C(F)(F)F)c2)cc1C#Cc1nn(C2CCC(O)CC2)c2ncnc(N)c12 (stereo not drawn)", "target": "CDK5 with p35", "test": "cell-free assay", "conditions": "10 µM", "measurement": "remaining signal", "result": "127%"}
{"SMILES": "CO[C@@H](C)c1c(Nc2ccc([C@@H](N(C)C(=O)C3CCS(=O)(=O)CC3)C(F)(F)F)cc2)cnc2cc(Cl)nn12", "target": "CDK5", "test": "cell-free assay, competition with immobilised ligand", "conditions": "1 µM", "measurement": "remaining binding", "result": "99%"}
{"SMILES": "Nc1ncnc2occ(-c3ccc(NC(=O)Nc4cc(C(F)(F)F)ccc4F)cc3)c12", "target": "CDK5", "test": "cell-free assay, inhibitor", "conditions": "20 µM", "measurement": "remaining signal", "result": "0.55%"}
{"SMILES": "COc1ccc2c(c1)O[C@@H](c1ccc(OC)c(OC)c1)C[C@H]2NC(=O)C1(c2ccc3c(c2)OC(F)(F)O3)CC1", "target": "CDK5", "test": "cell-free assay, competition with immobilised ligand", "conditions": "1 µM", "measurement": "remaining binding", "result": "100%"}
{"SMILES": "N#CCCc1ccc2c(c1)-c1[nH]c3ccc([N+](=O)[O-])cc3c1CC(=O)N2", "target": "CDK5 with p35", "test": "cell-free assay", "conditions": "0.5 µM", "measurement": "remaining signal", "result": "2.6%"}
{"SMILES": "CS(=O)(=O)N1CCCC(NC(=O)[C@H](CCC2CCCCC2)NC(=O)c2ccc(CNc3ncnc4c3nnn4-c3ccccc3)cc2)C1 (stereo partly drawn)", "target": "CDK5", "test": "cell-free assay, competition with immobilised ligand", "conditions": "0.1 µM", "measurement": "remaining binding", "result": "94%"}
{"SMILES": "Cc1cc(NC(=O)c2cccc3cc(-c4cccc5[nH]nc(N)c45)ccc23)ccc1F", "target": "CDK5 with p35", "test": "enzyme activity, inhibitor", "conditions": "0.1 µM", "measurement": "activity vs control", "result": "103%"}
